Series [1] addresses T1, Amine oxidase [flavin-containing] A (Homo sapiens, UniProt P21397).
T1 sequence (P21397 whole entry): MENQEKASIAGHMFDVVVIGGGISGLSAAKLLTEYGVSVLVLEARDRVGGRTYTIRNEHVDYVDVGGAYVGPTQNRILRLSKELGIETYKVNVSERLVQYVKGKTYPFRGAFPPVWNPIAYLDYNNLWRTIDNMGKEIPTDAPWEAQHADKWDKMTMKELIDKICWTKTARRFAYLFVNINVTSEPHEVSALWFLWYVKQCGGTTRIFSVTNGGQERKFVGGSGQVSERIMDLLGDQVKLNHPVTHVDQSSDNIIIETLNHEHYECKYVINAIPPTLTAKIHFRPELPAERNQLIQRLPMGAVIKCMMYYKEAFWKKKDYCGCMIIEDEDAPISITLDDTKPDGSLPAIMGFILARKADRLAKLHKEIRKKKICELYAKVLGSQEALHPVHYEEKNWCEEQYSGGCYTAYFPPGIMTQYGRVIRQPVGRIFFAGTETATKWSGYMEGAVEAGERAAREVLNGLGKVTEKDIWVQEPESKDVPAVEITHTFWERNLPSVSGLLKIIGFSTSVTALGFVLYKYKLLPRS
The experiment in a line: Inhibition of recombinant human MAOA expressed in baculovirus infected BTI insect cell microsomes at 10 uM using MMTP as substrate preincubated for 5 mins followed by substrate addition by spectrophotometric analysis. Summed up: (§1)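 Insect-cell microsomes carrying recombinant human enzyme (25 µg per assay) in 0.1 M potassium phosphate. Incubated with inhibitor at 10 µM final (DMSO 3.3% v/v final) for 5 min at 37 °C. Started with MMTP at 0.15 mM. Absorbance increase followed at 420 nm at 37 °C, with v0 from ε 25000 M-1 cm-1. Activity given as a ratio to a DMSO-only control (100%).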

Series [2] deals with T2, Amine oxidase [flavin-containing] B (Homo sapiens, UniProt P27338).
T2 sequence (P27338 whole entry): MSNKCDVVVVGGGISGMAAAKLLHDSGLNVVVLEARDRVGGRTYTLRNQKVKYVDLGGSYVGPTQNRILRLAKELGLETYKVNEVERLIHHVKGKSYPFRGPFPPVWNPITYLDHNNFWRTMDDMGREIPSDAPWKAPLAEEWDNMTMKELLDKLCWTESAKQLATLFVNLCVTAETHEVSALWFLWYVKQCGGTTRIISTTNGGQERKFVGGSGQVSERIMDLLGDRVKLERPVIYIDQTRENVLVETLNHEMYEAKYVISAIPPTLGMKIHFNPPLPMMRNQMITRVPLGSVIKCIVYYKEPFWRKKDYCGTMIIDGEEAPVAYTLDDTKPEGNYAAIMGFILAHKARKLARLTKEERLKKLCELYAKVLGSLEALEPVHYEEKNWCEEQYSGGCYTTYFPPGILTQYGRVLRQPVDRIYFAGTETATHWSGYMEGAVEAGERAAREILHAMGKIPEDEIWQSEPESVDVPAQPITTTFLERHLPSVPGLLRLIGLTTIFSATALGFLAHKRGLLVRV
The series can be described thus: Inhibition of recombinant human MAOB expressed in baculovirus infected BTI insect cell microsomes using MMTP as substrate preincubated for 5 mins followed by substrate addition by spectrophotometric analysis. Summed up:
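MAO-B in insect-cell microsomes, 25 µg in 0.1 M potassium phosphate with 3.3% v/v DMSO final. Preincubated with inhibitor for 5 min at 37 °C, then MMTP added at 0.15 mM. Absorbance read at 420 nm at 37 °C. Remaining activity relative to the DMSO control was fitted against log10[I] to a dose-response curve for IC50. Mean ± SEM of two experiments.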

In series [3] the target is T2, Amine oxidase [flavin-containing] B. The series can be described thus: Inhibition of recombinant human MAOB expressed in baculovirus infected BTI insect cell microsomes at 10 uM using MMTP as substrate preincubated for 5 mins followed by substrate addition by spectrophotometric analysis. In short, it runs like this: as §1
The target is the same in series [4]. The experiment in a line: Competitive inhibition of human MAOB overexpressed in Pichia pastoris using MMTP as substrate preincubated for 5 mins followed by substrate addition by UV/vis spectrophotometric analysis. In short, it runs like this:
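Purified recombinant human MAO-B in reaction buffer containing 0.25% v/v reduced Triton X-100. MMTP assay read at 420 nm in quartz cuvettes under aerobic conditions at 25 °C. MMTP was varied from 0.07 to 2.00 mM and inhibitor from 3 to 40 µM. Apparent kcat (v0/[E]) was plotted against substrate and fitted to competitive, uncompetitive and noncompetitive models to give Ki.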

The target is the same in series [5]. The series can be described thus: Time-dependent inhibition of recombinant human MAOB expressed in baculovirus infected BTI insect cell microsomes at IC50 using MMTP as substrate preincubated for 5 mins followed by substrate addition measured after 5 to 60 mins by spectrophotometric analysis. In short, it runs like this:
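Microsomal human MAO-B was preincubated with inhibitor at 0.55 µM final for 5, 15, 30 or 60 min. Residual activity was then measured in the MMTP assay (420 nm, 37 °C). Rates expressed as apparent kcat (min-1); SEM from two replicates.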

Each structure is given as a SMILES string.

The inhibition is the drop in the measured response relative to a control, in per cent. The IC50 is the concentration that gives 50% inhibition. What is called Ki is a measure of affinity in units of concentration, obtained from inhibition or displacement. Low readings indicate tighter binding, high ones weaker binding. With `O=C(/C=C/c1cccc2c1OCO2)c1cccc(OC(F)(F)F)c1`, the inhibition at 10 µM in series [1] was 0%; in series [3], 88%. Moreover, the IC50 in series [2] is 1.51 µM. Further, the affinity in series [4] corresponds to a Ki of 2.36 µM.
Consider `O=C(/C=C/c1cccc2c1OCO2)c1cccc(C(F)(F)F)c1`, for which the figures for the inhibition at 10 µM in series [1] and in series [3] were 16% and 96%, respectively. Further, the TDI entry in series [5] is given as “Not Active”. Also, the IC50 in series [2] amounted to 0.55 µM. In series [4], this compound registered a Ki of 0.78 µM.
As to `COc1cccc(/C=C/C(=O)c2cccc(OC(F)(F)F)c2)c1OC`, the results for the inhibition at 10 µM in series [1] and in series [3] were 0% and 41%, respectively.
For `COc1cccc(/C=C/C(=O)c2ccccc2C(F)(F)F)c1OC`, the inhibition at 10 µM in series [1] was determined as 0%; in series [3] it was 27%.
In the case of `CSc1ccc(C(=O)/C=C/c2cccc3c2OCO3)cc1`, the figures for the inhibition at 10 µM in series [1] and in series [3] were 0% and 86%, respectively. Besides, the IC50 in series [2] is 0.95 µM. Also, in series [4], the inhibitory constant (Ki) came out at 0.55 µM.
As for `COc1cccc(/C=C/C(=O)c2cccc(C(F)(F)F)c2)c1OC`, the inhibition at 10 µM in series [1] is 0%; in series [3] it was 63%. Further, the IC50 in series [2] came to 4.49 µM.
In the case of `COc1cccc(/C=C/C(=O)c2ccc(SC)cc2)c1OC`, the figures for the inhibition at 10 µM in series [1] and in series [3] were 0% and 36%, respectively.
Turning to `CS(=O)(=O)c1ccc(C(=O)/C=C/c2cccc3c2OCO3)cc1`, the inhibition at 10 µM in series [1] came out at 0%; in series [3], 93%. The IC50 in series [2] is 1 µM. Also, the Ki in series [4] worked out at 0.72 µM.
For the compound `O=C(/C=C/c1cccc2c1OCO2)c1ccccc1C(F)(F)F`, in series [3], the inhibition at 10 µM turned out to be 7%.
For the compound `COc1cccc(/C=C/C(=O)c2ccc(S(C)(=O)=O)cc2)c1OC`, the figures for the inhibition at 10 µM in series [1] and in series [3] were 0% and 90%, respectively. In series [2], the IC50 was 1.97 µM. Moreover, in series [4], the affinity, expressed as Ki, was 1.15 µM.

The values above are taken from ChEMBL document CHEMBL3779824, “Design and synthesis of novel chalcones as potent selective monoamine oxidase-B inhibitors” (Eur J Med Chem, 2016).
